24 molecules from ChEMBL document CHEMBL1143617, “Potential antitumor agents. 37. Synthesis and antitumor activity of guanylhydrazones from imidazo[2,1-b]thiazoles and from the new heterocyclic system thiazolo[2',3':2,3]imidazo[4,5-c]quinoline” (2005) can be followed below.

The structures appear in SMILES notation.

Experiment [1] concerns Panel NCI-60 (60 carcinoma cell lines). Kind of experiment: Growth inhibitory power against human cancer cell line; (Range=-4.04 to -6.08). The format is functional. The procedure, abridged: (§1)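 NCI 60 human tumour cell line panel, entered after a three-cell-line prescreen. Five concentrations at 10-fold dilutions: 10-4, 10-5, 10-6, 10^-7 and 10^-8 M. Results given as log values of growth inhibitory power (GI50) and cytostatic effect.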

The test system is the same in experiment [2]. The experiment in a line: Cytotoxic effect against human cancer cell line; (Range=-4.01 to -5.01). It is filed as functional. An outline of the steps:
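NCI 60-cell-line panel, tested at five 10-fold dilutions from 10^-4 M down to 10^-8 M. Results are expressed as log values of growth inhibitory power (GI50) and cytostatic effect.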

For experiment [3] the test system is unchanged. Kind of experiment: Cytostatic effect against human cancer cell line; (Range=-4.01 to -5.65). The conditions noted are these: read-out: Log TGI (converted). The format is functional. The procedure, abridged:
as §1

The species named for experiment [4] is Rattus norvegicus. Kind of experiment: Inhibitory effect on mitochondrial respiration in coupled rat liver mitochondria at 35 uM concentration measured as TMPD test complex IV activity adding ascorbate; State 3.
The species named for experiment [5] is Rattus norvegicus. The experiment in a line: Inhibitory effect on mitochondrial respiration in […]-uncoupled rat liver mitochondria; Activity measured as NADH-O2 activity adding glutamate/malate. It is filed as functional. An outline of the steps: (§2)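 Isolated coupled rat liver mitochondria; compound at 35 µM. Oxygen consumption was measured polarographically with a Clark electrode. Reactions were started with a saturating amount of substrate: glutamate/malate (NADH-O2), succinate (succinate-O2) or ascorbate/TMPD (Complex IV). The uncoupled rate was obtained by adding 2,4-dinitrophenol. The respiratory control index was also derived. Rates are in ngA oxygen/min/mg protein, mean of five and eight independent measures.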

For experiment [6], the species on record is Rattus norvegicus. The experiment in a line: Inhibitory effect on mitochondrial respiration in […]-uncoupled rat liver mitochondria; Activity measured as succinate-O2 activity adding succinate. The format is functional. The procedure, abridged: as §2
Another experiment deals with COLO 205. Kind of experiment: Growth inhibitory power against human colon (COLO 205) cell line. It is filed as functional. An outline of the steps:
as §1

The test system of the next experiment is K562. The experiment in a line: Growth inhibitory power against human leukemia (K-562)cell line. It is filed as functional. The procedure, abridged: as §1
The subject of another experiment is OVCAR-3. The experiment in a line: Growth inhibitory power against human ovarian (OVCAR-3) cell line cell line. The format is functional. The procedure, abridged:
as §1

The species entered for experiment [7] is Rattus norvegicus. The experiment in a line: Compound was tested against rat liver mitochondria respiration; Activity as respiratory control index measured as TMPD test complex IV activity adding ascorbate. It is filed as functional. An outline of the steps:
as §2

For experiment [8], the species on record is Rattus norvegicus. The experiment in a line: Inhibitory effect on mitochondrial respiration in coupled rat liver mitochondria at 35 uM concentration measured as NADH-O2 activity adding glutamate/malate; State 4.
Experiment [9] is filed under the species Rattus norvegicus. The experiment in a line: Inhibitory effect on mitochondrial respiration in coupled rat liver mitochondria at 35 uM concentration measured as TMPD test complex IV activity adding ascorbate; State 4.
Another experiment deals with RXF 393. Kind of experiment: Growth inhibitory power against human renal (RXF 393) cell line. The format is functional. The procedure, abridged:
as §1

The species entered for experiment [10] is Rattus norvegicus. The experiment in a line: Inhibitory effect on mitochondrial respiration in coupled rat liver mitochondria at 35 uM concentration measured as succinate-O2 activity adding succinate; State 3.
For experiment [11], the species on record is Rattus norvegicus. The experiment in a line: Compound was tested against rat liver mitochondria respiration; Activity as respiratory control index measured as NADH-O2 activity adding glutamate/malate. The format is functional. An outline of the steps: as §2
Experiment [12] is filed under the species Rattus norvegicus. Kind of experiment: Inhibitory effect on mitochondrial respiration in […]-uncoupled rat liver mitochondria; Activity measured as TMPD test complex IV activity adding ascorbate. It is filed as functional. An outline of the steps: as §2
For experiment [13], the species on record is Rattus norvegicus. Kind of experiment: Inhibitory effect on mitochondrial respiration in coupled rat liver mitochondria at 35 uM concentration measured as NADH-O2 activity adding glutamate/malate; State 3.
The species named for experiment [14] is Rattus norvegicus. Kind of experiment: Inhibitory effect on mitochondrial respiration in coupled rat liver mitochondria at 35 uM concentration measured as succinate-O2 activity adding succinate; State 4.
The species entered for experiment [15] is Rattus norvegicus. The experiment in a line: Compound was tested against rat liver mitochondria respiration; Activity as respiratory control index measured as succinate-O2 activity adding succinate. The format is functional. The procedure, abridged: as §2

What is called GI50 is the concentration that inhibits growth by half. A low value points to more potent growth inhibition. A word on the TGI: it is the concentration giving total growth inhibition. Regarding `CCCc1cn2c(/C=N/N=C(N)N)c(-c3c(OC)ccc(OC)c3[N+](=O)[O-])nc2s1`, the GI50 in experiment [1] is less than 832 nM. In [2], this molecule showed an LC50 (50% lethal concentration) of less than 9770 nM. For the same molecule, the TGI in experiment [3] was less than 2240 nM.

As for `COc1cc([N+](=O)[O-])c(OC)cc1-c1nc2scc(C)n2c1/C=N/N=C(N)N`, in [1], the GI50 is less than 832 nM. Further, the LC50 (50% lethal concentration) in experiment [2] was less than 9770 nM. Further, the TGI in [3] was less than 2240 nM.

Regarding `COc1ccc(OC)c([N+](=O)[O-])c1-c1nc2scc(C)n2c1/C=N/N=C(N)N`, the GI50 in experiment [1] is less than 832 nM. Also, in [2], the LC50 (50% lethal concentration) was less than 9770 nM. Also, in experiment [3], the TGI was less than 2240 nM.

Molecule `COc1ccc(OC)c([N+](=O)[O-])c1-c1nc2sccn2c1/C=N/N=C(N)N` showed a GI50 in [1] of less than 832 nM. In experiment [2], this molecule showed an LC50 (50% lethal concentration) of less than 9770 nM. Further, the TGI in [3] is less than 2240 nM.

For the molecule `O=C1C=CC(=O)c2c1ncc1c2nc2sccn21`, in experiment [1], the GI50 was less than 832 nM. Further, the LC50 (50% lethal concentration) in [2] was less than 9770 nM. Further, the TGI in [3] is less than 2240 nM.

For `COc1cc([N+](=O)[O-])c(OC)cc1-c1nc2sccn2c1/C=N/NC(=N)N`, the concentration for 50% growth inhibition (GI50) in [1] was less than 832 nM. In experiment [2], this molecule gave an LC50 (50% lethal concentration) of less than 9770 nM. In addition, the TGI in experiment [3] is less than 2240 nM.

In turn, `COc1cc([N+](=O)[O-])c(OC)cc1-c1nc2sc(C)cn2c1/C=N/N=C(N)N` had a GI50 in experiment [1] of less than 832 nM. In experiment [2], this molecule gave an LC50 (50% lethal concentration) of less than 9770 nM. The TGI in experiment [3] is less than 2240 nM.

In experiment [1], `COc1ccc(OC)c([N+](=O)[O-])c1-c1nc2sc(Cl)cn2c1/C=N/N=C(N)N` had a GI50 of less than 832 nM. This molecule also had an LC50 (50% lethal concentration) in experiment [2] of less than 9770 nM. Besides, in experiment [3], the TGI was less than 2240 nM.

The molecule `N=C(N)N/N=C/c1c(-c2ccc(O)c(O)c2)nc2sccn12` had a concentration for 50% growth inhibition (GI50) in [1] of less than 832 nM. The molecule also had an LC50 (50% lethal concentration) in experiment [2] of less than 9770 nM. Also, the TGI in experiment [3] was less than 2240 nM.

On to `COc1ccc(OC)c2c1ncc1c2nc2sccn21`, for which, in experiment [1], the GI50 is less than 832 nM. Further, the LC50 (50% lethal concentration) in experiment [2] was less than 9770 nM. In addition, the TGI in experiment [3] was less than 2240 nM.

`COc1cc([N+](=O)[O-])c(OC)cc1-c1nc2sc(C)c(C)n2c1/C=N/N=C(N)N`: in experiment [1], the concentration for 50% growth inhibition (GI50) is less than 832 nM. Besides, the LC50 (50% lethal concentration) in experiment [2] was less than 9770 nM. For the same molecule, the TGI in experiment [3] is less than 2240 nM.

Consider `COc1cc(OC)c([N+](=O)[O-])cc1-c1nc2sccn2c1/C=N/N=C(N)N`, for which the GI50 in experiment [1] was less than 832 nM. In addition, the LC50 (50% lethal concentration) in [2] was less than 9770 nM. In addition, the TGI in experiment [3] was less than 2240 nM.

In the case of `COc1cc([N+](=O)[O-])c(OC)cc1-c1nc2n(c1/C=N/N=C(N)N)CCS2`, the GI50 in experiment [1] was less than 832 nM. This molecule also gave an LC50 (50% lethal concentration) in experiment [2] of less than 9770 nM. In [3], the TGI was less than 2240 nM.

As for `COc1cc([N+](=O)[O-])c(OC)cc1-c1nc2sc(Cl)cn2c1/C=N/N=C(N)N`, the Actvity (ngAoxigen/min/mg of RLM) is 142 in the experiment listed under Rattus norvegicus [4]; 74.2 in the experiment listed under Rattus norvegicus [5]; 81.7 in the experiment filed under Rattus norvegicus [6]; 23.1 in the experiment filed under Rattus norvegicus [8]; 98 in the experiment filed under Rattus norvegicus [9]; 54.9 in the experiment filed under Rattus norvegicus [10]. Besides, the Actvity (ngAoxigen/min/mg of RLM) in the experiment filed under Rattus norvegicus [12] worked out at 158; in the experiment filed under Rattus norvegicus [13], 47.7; in the experiment listed under Rattus norvegicus [14], 33.4. The GI50 is 1550 nM in the experiment with COLO 205, 1910 nM in the experiment on K562, 589 nM in the experiment on OVCAR-3 and 1450 nM in the experiment with RXF 393. Further, the Actvity came to 1.5 in the experiment filed under Rattus norvegicus [7], 2.3 in the experiment filed under Rattus norvegicus [11] and 1.7 in the experiment filed under Rattus norvegicus [15].

In turn, `N=C(N)/N=N/c1ccc(NNC(=N)N)c2ncc3c(nc4sccn43)c12` showed a GI50 in experiment [1] of less than 832 nM. This molecule also showed an LC50 (50% lethal concentration) in experiment [2] of less than 9770 nM. Besides, the total growth inhibition concentration (TGI) in [3] is less than 2240 nM.

The molecule `N=C(N)N/N=C/c1c(-c2cc(O)ccc2O)nc2sccn12` gave a GI50 in [1] of less than 832 nM. This molecule also showed an LC50 (50% lethal concentration) in experiment [2] of less than 9770 nM. Also, the TGI in experiment [3] was less than 2240 nM.

`COc1cc(-c2nc3sccn3c2/C=N/N=C(N)N)c([N+](=O)[O-])cc1OC` gave a GI50 in experiment [1] of less than 832 nM. This molecule showed an LC50 (50% lethal concentration) in experiment [2] of less than 9770 nM. Besides, in experiment [3], the TGI is less than 2240 nM.

For `COc1ccc(OC)c([N+](=O)[O-])c1-c1nc2sc(C)c(C)n2c1/C=N/N=C(N)N`, the GI50 in experiment [1] was less than 832 nM. For the same molecule, the LC50 (50% lethal concentration) in experiment [2] is less than 9770 nM. The TGI in [3] is less than 2240 nM.

For `COc1ccc(-c2nc3sccn3c2/C=N/N=C(N)N)cc1OC`, in experiment [1], the GI50 was less than 832 nM. Moreover, the LC50 (50% lethal concentration) in experiment [2] was less than 9770 nM. Besides, in experiment [3], the total growth inhibition concentration (TGI) was less than 2240 nM.

With `COc1ccc(OC)c([N+](=O)[O-])c1-c1nc2sc(C)cn2c1/C=N/N=C(N)N`, the GI50 in experiment [1] was less than 832 nM. Also, the LC50 (50% lethal concentration) in experiment [2] was less than 9770 nM. Besides, in [3], the TGI is less than 2240 nM.

In experiment [1], `COc1ccc(OC)c(-c2nc3sccn3c2/C=N/N=C(N)N)c1` gave a concentration for 50% growth inhibition (GI50) of less than 832 nM. Besides, the LC50 (50% lethal concentration) in experiment [2] is less than 9770 nM. In experiment [3], the TGI was less than 2240 nM.

Molecule `COc1cc2ncc3c(nc4sccn43)c2cc1OC` showed a 50% growth inhibitory concentration (GI50) in [1] of less than 832 nM. The LC50 (50% lethal concentration) in experiment [2] is less than 9770 nM. Besides, the TGI in experiment [3] is less than 2240 nM.

In [1], `COc1ccc(OC)c([N+](=O)[O-])c1-c1nc2n(c1/C=N/N=C(N)N)CCS2` gave a GI50 of less than 832 nM. Moreover, the LC50 (50% lethal concentration) in [2] is less than 9770 nM. The TGI in experiment [3] was less than 2240 nM.

Regarding `CC(/C=N/NC(=N)N)=N/NC(=N)N`, the Actvity (ngAoxigen/min/mg of RLM) in the experiment filed under Rattus norvegicus [4] stood at 128; in the experiment listed under Rattus norvegicus [5], 106; in the experiment filed under Rattus norvegicus [6], 169; in the experiment filed under Rattus norvegicus [8] it was 17.9; in the experiment listed under Rattus norvegicus [9] it was 91.1; in the experiment filed under Rattus norvegicus [10], 141. Besides, the Actvity (ngAoxigen/min/mg of RLM) was 156 in the experiment filed under Rattus norvegicus [12], 80 in the experiment listed under Rattus norvegicus [13] and 39.2 in the experiment filed under Rattus norvegicus [14]. Moreover, the values for the Actvity in the experiment listed under Rattus norvegicus [7], in the experiment listed under Rattus norvegicus [11] and in the experiment listed under Rattus norvegicus [15] were 1.7, 4.9 and 3.7, respectively.
